Results: publication PMC7668563 (International journal of molecular biology (Edmond, Okla.), 2020)
Like-named read-outs stand apart in the source and are kept apart here.

Experiments:
[1] = target: T1, apo-human transferrin (apo-hTf) (Homo sapiens, UniProt P02787); assay: UV-Vis absorbance titration of apo-hTf; assay type: binding
[2] = target: T1, apo-human transferrin (apo-hTf); assay: Far-UV circular dichroism titration of apo-hTf, secondary structure content
Method in brief: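 Apo-hTf (4.0×10−7 mol L−1) in 2 mM Tris-HCl pH 7.4 was titrated with a 1.0×10−3 mol L−1 stock of test compound in Tris-HCl/2% DMSO, to final 0–2.4×10−6 mol L−1. Far-UV CD was recorded from 190–250 nm under nitrogen in a 1.0 cm cell: six scans at 100 nm/min. Baseline was buffer ± DMSO at room temperature. α-Helix was derived from MRE at 208 nm; β-sheet and random coil by the CD-RRG method.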

[3] = tested on: human breast adenocarcinoma cell line, MCF-7; details: cited from earlier work
[4] = tested on: human colorectal adenocarcinoma cell line, HT-29; details: cited from earlier work
[5] = target: T1, apo-human transferrin (apo-hTf); assay: Fluorescence quenching of apo-hTf; assay type: binding; details: for biomolecular quenching rate constant kq: kq=Ksv/τ0; for Stern-Volmer quenching constant Ksv / number of binding sites n: pH 7.4; for quenching association constant Ka: pH 7.4, modified Stern-Volmer
Method in brief: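 Intrinsic fluorescence of apo-hTf in Tris-HCl pH 7.4 was titrated with test compound (Tris-HCl/2% DMSO). Conditions: excitation 280 nm, emission 290–500 nm, slits 10/5 nm, 1.0 cm quartz cell, at 296, 303, 310 and 317 K, triplicate titrations. Intensities were corrected for inner filter effect using absorbances at excitation and emission wavelengths. Ksv came from Stern-Volmer plots of F0/F vs [Q]; kq = Ksv/τ0 (τ0 ~1.0×10−8); Ka and n came from the modified Stern-Volmer equation.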

[6] = target: T1, apo-human transferrin (apo-hTf); assay: Thermodynamic parameters of apo-hTf complex formation; assay type: binding
Method in brief: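 Ksv values were obtained from apo-hTf fluorescence quenching at pH 7.4 at 296, 303, 310 and 317 K. ΔH°, ΔS° and ΔG° were derived from linear regression of ln(Ksv) vs 1/T (Van't Hoff equation).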

[7] = target: T1, apo-human transferrin (apo-hTf); assay: Fluorescence resonance energy transfer; assay type: binding
Method in brief: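 Emission spectrum of 1.0×10−5 mol L−1 apo-hTf and absorption spectrum of 1.0×10−5 mol L−1 test compound were recorded in 20 mM Tris-HCl pH 7.4 at room temperature, 260–450 nm, and their spectral overlap determined. E was calculated from apo-hTf fluorescence without and with equimolar test compound. R0 and donor–acceptor distance r came from Förster equations.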

T1 sequence (P02787 20-698): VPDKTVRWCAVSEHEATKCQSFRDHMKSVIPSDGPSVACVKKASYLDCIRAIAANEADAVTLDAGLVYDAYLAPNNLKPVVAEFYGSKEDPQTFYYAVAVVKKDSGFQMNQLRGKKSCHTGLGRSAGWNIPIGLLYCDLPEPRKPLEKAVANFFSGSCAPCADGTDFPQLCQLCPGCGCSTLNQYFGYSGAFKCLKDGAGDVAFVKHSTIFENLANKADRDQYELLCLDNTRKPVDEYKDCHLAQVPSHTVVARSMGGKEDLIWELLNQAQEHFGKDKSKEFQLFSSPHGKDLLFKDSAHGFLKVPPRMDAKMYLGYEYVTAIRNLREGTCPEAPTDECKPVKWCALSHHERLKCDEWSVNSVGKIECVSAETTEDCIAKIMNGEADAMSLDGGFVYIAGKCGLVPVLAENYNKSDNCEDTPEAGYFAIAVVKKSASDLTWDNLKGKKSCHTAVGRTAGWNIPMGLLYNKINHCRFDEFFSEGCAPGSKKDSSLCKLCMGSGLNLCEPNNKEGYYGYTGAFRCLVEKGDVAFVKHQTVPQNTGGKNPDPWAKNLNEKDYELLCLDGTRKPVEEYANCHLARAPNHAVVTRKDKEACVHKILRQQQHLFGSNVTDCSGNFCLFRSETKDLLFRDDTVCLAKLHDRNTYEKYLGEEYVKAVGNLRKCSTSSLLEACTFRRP

For `N.N.[Cl][Pt][Cl]` [(NH3)2Pt(II)Cl2, cis-diamminedichloroplatinum (II), reference compound], the “Ka at 280 nm” value ([1]; absorbance at 280 nm) was 740 M⁻¹, the “Association constants, Ka, 280 nm” value ([1]; absorbance of apo-hTf at 280 nm, pH 7.4) was 0.74 10^3 M^−1 and the “other secondary structure content of apo-hTf” value ([2]; compound concentration 0.4 (M)) was 19.1%. For the same compound, the “random coil content of apo-hTf” value ([2]; compound concentration 0.4 (M)) was 33.9%, the “α-helix content of apo-hTf” value ([2]; compound concentration 0.4 (M)) was 28.9% and the “β-sheet content of apo-hTf” value ([2]; compound concentration 0.4 (M)) was 18.1%. The “other secondary structure content of apo-hTf” value ([2]; compound concentration 0.8 (M)) was 19.2%, the “random coil content of apo-hTf” value ([2]; compound concentration 0.8 (M)) was 33.9% and the “α-helix content of apo-hTf” value ([2]; compound concentration 0.8 (M)) was 28.7%. The “β-sheet content of apo-hTf” value ([2]; compound concentration 0.8 (M)) was 18.2%, the “other secondary structure content of apo-hTf” value ([2]; compound concentration 1.2 (M)) was 19.2% and the “random coil content of apo-hTf” value ([2]; compound concentration 1.2 (M)) was 34%. For the same compound, the “α-helix content of apo-hTf” value ([2]; compound concentration 1.2 (M)) was 28.5%, the “β-sheet content of apo-hTf” value ([2]; compound concentration 1.2 (M)) was 18.3% and the “other secondary structure content of apo-hTf” value ([2]; compound concentration 1.6 (M)) was 19.3%. For the same compound, the “random coil content of apo-hTf” value ([2]; compound concentration 1.6 (M)) was 34%, the “α-helix content of apo-hTf” value ([2]; compound concentration 1.6 (M)) was 28.3% and the “β-sheet content of apo-hTf” value ([2]; compound concentration 1.6 (M)) was 18.4%. For the same compound, the “other secondary structure content of apo-hTf” value ([2]; compound concentration 2 (M)) was 19.3%, the “random coil content of apo-hTf” value ([2]; compound concentration 2 (M)) was 34.1% and the “α-helix content of apo-hTf” value ([2]; compound concentration 2 (M)) was 28.1%. The “β-sheet content of apo-hTf” value ([2]; compound concentration 2 (M)) was 18.5%, the “other secondary structure content of apo-hTf” value ([2]; compound concentration 2.4 (M)) was 19.3% and the “random coil content of apo-hTf” value ([2]; compound concentration 2.4 (M)) was 34.1%. The “α-helix content of apo-hTf” value ([2]; compound concentration 2.4 (M)) was 28%, the “β-sheet content of apo-hTf” value ([2]; compound concentration 2.4 (M)) was 18.6% and the IC50 ([3]; read-out: IC50 (±SD), MCF-7, ref 83) was 2 µM. The IC50 ([3]; read-out: IC50 (±SD), MCF-7, ref 84) was 4.6 µM, the IC50 ([4]; read-out: IC50 (±SD), HT-29, ref 77) was 66 µM and the IC50 ([4]; read-out: IC50 (±SD), HT-29, ref 84) was 23 µM. For the same compound, the IC50 ([4]; read-out: IC50 (±SD), HT-29, ref 85) was 76 µM, the “biomolecular quenching rate constant kq” value ([5]; 296 K) was 1.35e+11 M⁻¹ s⁻¹ and the “Stern-Volmer quenching constant Ksv” value ([5]; 296 K) was 1350 M⁻¹. The “number of binding sites n” value ([5]; 296 K) was 0.97, the “quenching association constant Ka” value ([5]; 296 K) was 1100 M⁻¹ and the “biomolecular quenching rate constant kq” value ([5]; 303 K) was 1.1e+11 M⁻¹ s⁻¹. The “Stern-Volmer quenching constant Ksv” value ([5]; 303 K) was 1100 M⁻¹, the “number of binding sites n” value ([5]; 303 K) was 1.01 and the “quenching association constant Ka” value ([5]; 303 K) was 1200 M⁻¹. The “biomolecular quenching rate constant kq” value ([5]; 310 K) was 9.8e+10 M⁻¹ s⁻¹, the “Stern-Volmer quenching constant Ksv” value ([5]; 310 K) was 980 M⁻¹ and the “number of binding sites n” value ([5]; 310 K) was 1.04. The “quenching association constant Ka” value ([5]; 310 K) was 1400 M⁻¹, the “biomolecular quenching rate constant kq” value ([5]; 317 K) was 8.6e+10 M⁻¹ s⁻¹ and the “Stern-Volmer quenching constant Ksv” value ([5]; 317 K) was 860 M⁻¹. For the same compound, the “number of binding sites n” value ([5]; 317 K) was 1.07, the “quenching association constant Ka” value ([5]; 317 K) was 1600 M⁻¹ and the “∆G°” value ([6]; 296 K) was -4.226 kcal/mol. The “∆G°” value ([6]; 303 K) was -4.233 kcal/mol, the “∆G°” value ([6]; 310 K) was -4.242 kcal/mol and the “∆G°” value ([6]; 317 K) was -4.252 kcal/mol. For the same compound, the “∆H°” value ([6]; pH 7.4, from Ksv at 296-317 K) was -3.86 kcal/mol, the “∆S°” value ([6]; pH 7.4, from Ksv at 296-317 K) was 5.17 J/mol K and the “Förster critical energy transfer distance R0” value ([7]; k^2=2/3, n=1.336, ØD=0.118) was 7.4 nm. The “binding distance r (donor-acceptor)” value ([7]; k^2=2/3, n=1.336, ØD=0.118) was 10.35 nm and the “efficiency of energy transfer E” value ([7]; room temperature, 1.0×10^−5 mol L^−1 each) was 0.118.
